The values that follow come from ChEMBL document CHEMBL1156175, “Synthesis, molecular modeling and biological evaluation of PSB as targeted antibiotics” (Bioorg Med Chem, 2010).

SMILES strings stand for the structures. pIC50: −log10 of the molar value. In brackets after ≈: the same amount, converted by molar mass.

Assay [1] deals with T1, 3-oxoacyl-[acyl-carrier-protein] synthase 3 (Escherichia coli, UniProt C3TDZ2).
T1 sequence (C3TDZ2 whole entry): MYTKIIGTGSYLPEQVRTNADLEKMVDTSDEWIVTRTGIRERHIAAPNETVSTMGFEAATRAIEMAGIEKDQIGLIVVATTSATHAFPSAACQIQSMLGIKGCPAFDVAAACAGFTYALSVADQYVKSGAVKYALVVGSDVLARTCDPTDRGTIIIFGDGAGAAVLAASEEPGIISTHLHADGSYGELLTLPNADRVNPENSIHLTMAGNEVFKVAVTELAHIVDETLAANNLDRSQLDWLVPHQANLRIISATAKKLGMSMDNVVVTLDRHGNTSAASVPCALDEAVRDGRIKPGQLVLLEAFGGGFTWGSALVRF
The assay is described as follows: Inhibition of Escherichia coli KAS3 after 1 min assessed as incorporation of 3H signal in the final product by liquid scintillation counter. Conditions: in the assay text read “after 25 mins” for “after 1 min”. The method in brief: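 His-tagged ecKAS III expressed in E. coli BL21(DE3) (pET30) and purified on Ni–NTA. Reaction in 20 mM sodium phosphate pH 7.0, 0.5 mM DTT, 0.25 mM MgCl₂ with holo-ACP and 1 nM enzyme, preincubated 1 min. Started with acetyl-CoA, NADH and NADPH (0.5 mM each for the last two); run 25 min. Stopped with ice-cold TCA; protein pellet washed and dissolved in NaOH; ³H incorporation read by liquid scintillation. Inhibitors added from DMSO stock, final DMSO ≤2%.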

In assay [2] the target is T1, 3-oxoacyl-[acyl-carrier-protein] synthase 3. The assay is described as follows: Inhibition of Escherichia coli KAS3 after 25 mins assessed as incorporation of 3H signal in the final product by liquid scintillation counter.
The subject of a further assay is Escherichia coli. Put plainly: Antibacterial activity against Escherichia coli ATCC 35218 after 24 hrs by colorimetric method using dye MTT. Conditions: ATCC 35218, 24 h. The format is functional. The method in brief: (§1)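 Mueller–Hinton broth microdilution; compounds from DMSO stock (50 μg/mL) serially diluted in medium; inoculum approx. 10⁵ cfu/mL; 37 °C for 24 h. After visual MIC reading, PBS (0.01 mol/L, pH 7.4) containing 2 mg/mL MTT added, incubated 4–5 h at room temperature, then 12 h at room temperature; OD read at 550 nm. MIC is the average of triplicates.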

A further assay concerns Pseudomonas aeruginosa. The assay is described as follows: Antibacterial activity against Pseudomonas aeruginosa ATCC 13525 after 24 hrs by colorimetric method using dye MTT. Type of assay: functional. Conditions: ATCC 13525, 24 h. The method in brief:
as §1

A further assay has as its system Bacillus subtilis. Put plainly: Antibacterial activity against Bacillus subtilis ATCC 6633 after 24 hrs by colorimetric method using dye MTT. The format is functional. The note with it: ATCC 6633, 24 h. In outline:
as §1

The test system of another assay is Staphylococcus aureus. Put plainly: Antibacterial activity against Staphylococcus aureus ATCC 6538 after 24 hrs by colorimetric method using dye MTT. Type of assay: functional. The note with it: ATCC 6538, 24 h. In outline:
as §1

Broadly, the pIC50 is −log10 of the IC50, conventionally taken in molar units. As to `CC(CNC(=O)c1ccccc1O)/N=C/c1c(O)ccc2ccccc12` (stereo unspecified), the pIC50 in assay [1] is 4.25.
Turning to `CC(CNC(=O)c1cc(Br)ccc1O)/N=C/c1ccccc1O` (stereo unspecified), in assay [2], the pIC50 is under 3.88.
On to `CC(CNC(=O)c1cc(Br)ccc1O)/N=C/c1cc(F)ccc1O` (stereo unspecified), for which the negative-log IC50 (pIC50) in assay [1] was 4.25.
For `CC(CNC(=O)c1ccccc1O)/N=C/c1cc(Br)ccc1O` (stereo unspecified), the pIC50 in assay [2] was 4.80.
The term MIC denotes the lowest concentration that inhibits growth of the organism. A low value points to inhibition by little substance. `CC(CNC(=O)c1ccccc1O)/N=C/c1cc(I)ccc1O` (stereo unspecified): the pIC50 in assay [2] is 5.74. The MIC with Escherichia coli was 6.25 µg/mL (≈ 14.7 µM); in the assay with Pseudomonas aeruginosa it was 3.13 µg/mL (≈ 7.38 µM); with Bacillus subtilis, 0.78 µg/mL (≈ 1.84 µM); with Staphylococcus aureus, 12.5 µg/mL (≈ 29.5 µM).
Take `CC(CNC(=O)c1ccccc1O)/N=C/c1cc(Cl)cc(Cl)c1O` (stereo unspecified): the MIC against Escherichia coli was determined as 0.39 µg/mL (≈ 1.06 µM); in the assay on Pseudomonas aeruginosa it was 0.2 µg/mL (≈ 0.545 µM); against Bacillus subtilis, 1.56 µg/mL (≈ 4.25 µM); against Staphylococcus aureus, 3.13 µg/mL (≈ 8.52 µM). In addition, the negative-log IC50 (pIC50) in assay [1] was 6.07.
In the case of `CC(CNC(=O)c1cc(Br)ccc1O)/N=C/c1cc(Cl)ccc1O` (stereo unspecified), the pIC50 in assay [2] is under 3.92.
The same measure, in the same setting: the result for `CC(CNC(=O)c1cc(Br)ccc1O)/N=C/c1cc(I)ccc1O` (stereo unspecified) reads 4.73; that for `CC(CNC(=O)c1cc(Br)ccc1O)/N=C/c1cc(Cl)cc(Cl)c1O` (stereo unspecified), 4.71.
Regarding `CC(CNC(=O)c1cc(Br)ccc1O)/N=C/c1cc(I)cc(I)c1O` (stereo unspecified), the pIC50 in assay [1] is under 4.10.
For the compound `Cc1ccc(C(=O)NCC(C)/N=C/c2cc(F)ccc2O)c(O)c1` (stereo unspecified), in assay [2], the pIC50 was 4.77. Besides, the MIC in the assay with Escherichia coli was 6.25 µg/mL (≈ 18.9 µM); against Pseudomonas aeruginosa, over 50 µg/mL; against Bacillus subtilis, 3.13 µg/mL (≈ 9.47 µM); in the assay with Staphylococcus aureus it was 12.5 µg/mL (≈ 37.8 µM).
In the case of `Cc1ccc(C(=O)NCC(C)/N=C/c2cc(Cl)ccc2O)c(O)c1` (stereo unspecified), the negative logarithm of the IC50 (pIC50) in assay [1] is 4.60.
On to `Cc1ccc(C(=O)NCC(C)/N=C/c2cc(Br)ccc2O)c(O)c1` (stereo unspecified), for which, in assay [2], the negative logarithm of the IC50 (pIC50) was 4.79.
In the case of `Cc1ccc(C(=O)NCC(C)/N=C/c2cc(I)ccc2O)c(O)c1` (stereo unspecified), the negative-log IC50 (pIC50) in assay [2] is 5.99. Moreover, the minimum inhibitory concentration (MIC) amounted to 0.39 µg/mL (≈ 0.89 µM) with Escherichia coli, 3.13 µg/mL (≈ 7.14 µM) against Pseudomonas aeruginosa, 1.56 µg/mL (≈ 3.56 µM) with Bacillus subtilis and 1.56 µg/mL (≈ 3.56 µM) with Staphylococcus aureus.
For `CC(CNC(=O)c1ccccc1O)/N=C/c1cc(Br)cc(Br)c1O` (stereo unspecified), the MIC with Escherichia coli turned out to be 25 µg/mL (≈ 54.8 µM); in the assay on Pseudomonas aeruginosa, 0.78 µg/mL (≈ 1.71 µM); against Bacillus subtilis it was 12.5 µg/mL (≈ 27.4 µM); against Staphylococcus aureus it was 6.25 µg/mL (≈ 13.7 µM). For the same compound, the negative-log IC50 (pIC50) in assay [1] was 5.16.
Taken in the same sequence, the figures for `CC(CNC(=O)c1ccccc1O)/N=C/c1cc(I)cc(I)c1O` (stereo unspecified) were over 50 µg/mL, 6.25 µg/mL (≈ 11.4 µM), 12.5 µg/mL (≈ 22.7 µM), 12.5 µg/mL (≈ 22.7 µM) and 5.33.
In the same order, the values of `Cc1ccc(C(=O)NCC(C)/N=C/c2cc(Cl)cc(Cl)c2O)c(O)c1` (stereo unspecified) are 3.13 µg/mL (≈ 8.21 µM), 25 µg/mL (≈ 65.6 µM), 1.56 µg/mL (≈ 4.09 µM), 6.25 µg/mL (≈ 16.4 µM) and 5.34.
Consider `CC(CNC(=O)c1cc(Br)ccc1O)/N=C/c1cc(Br)cc(Br)c1O` (stereo unspecified), for which the pIC50 in assay [1] was under 4.03.
For the compound `Cc1ccc(C(=O)NCC(C)/N=C/c2cc(Br)cc(Br)c2O)c(O)c1` (stereo unspecified), in assay [2], the pIC50 was 4.94. Moreover, the MIC in the assay on Escherichia coli is 0.78 µg/mL (≈ 1.66 µM); against Pseudomonas aeruginosa, 12.5 µg/mL (≈ 26.6 µM); in the assay with Bacillus subtilis it was 3.13 µg/mL (≈ 6.66 µM); in the assay with Staphylococcus aureus, over 50 µg/mL.
Regarding `Cc1ccc(C(=O)NCC(C)/N=C/c2cc(I)cc(I)c2O)c(O)c1` (stereo unspecified), in assay [1], the pIC50 was 4.58.
Regarding `Cc1ccc(C(=O)NCC(C)/N=C/c2c(O)ccc3ccccc23)c(O)c1` (stereo unspecified), in assay [2], the negative logarithm of the IC50 (pIC50) was 4.89. Besides, the MIC against Escherichia coli was 12.5 µg/mL (≈ 34.5 µM); in the assay on Pseudomonas aeruginosa, over 50 µg/mL; in the assay on Bacillus subtilis, 6.25 µg/mL (≈ 17.2 µM); with Staphylococcus aureus, over 50 µg/mL.
On to `CC(CNC(=O)c1ccccc1O)/N=C/c1ccccc1O` (stereo unspecified), for which the pIC50 in assay [1] is 4.56.
On the same count and under the same terms, with `CC(CNC(=O)c1ccccc1O)/N=C/c1cc(F)ccc1O` (stereo unspecified) the figure was 4.42.
Regarding `CC(CNC(=O)c1ccccc1O)/N=C/c1cc(Cl)ccc1O` (stereo unspecified), the negative-log IC50 (pIC50) in assay [2] is 4.78. Besides, the minimum inhibitory concentration (MIC) against Escherichia coli was 12.5 µg/mL (≈ 37.6 µM); in the assay on Pseudomonas aeruginosa, 3.13 µg/mL (≈ 9.41 µM); against Bacillus subtilis, over 50 µg/mL; against Staphylococcus aureus it was over 50 µg/mL.
For the compound `CC(CNC(=O)c1cc(Br)ccc1O)/N=C/c1cc(Br)ccc1O` (stereo unspecified), the pIC50 in assay [1] is 4.44.
Same read-out and setting: the result for `CC(CNC(=O)c1cc(Br)ccc1O)/N=C/c1c(O)ccc2ccccc12` (stereo unspecified) reads 4.59; that for `Cc1ccc(C(=O)NCC(C)/N=C/c2ccccc2O)c(O)c1` (stereo unspecified), 4.60.
For the compound `NC[C@H]1O[C@H](O[C@H]2[C@H](O)[C@@H](O[C@H]3O[C@H](CO)[C@@H](O)[C@H](N)[C@H]3O)[C@H](N)C[C@@H]2N)[C@H](O)[C@@H](O)[C@@H]1O` [KANAMYCIN], the MIC against Escherichia coli was 3.13 µg/mL (≈ 6.46 µM); against Pseudomonas aeruginosa, 3.13 µg/mL (≈ 6.46 µM); against Bacillus subtilis it was 1.56 µg/mL (≈ 3.22 µM); in the assay on Staphylococcus aureus, 1.56 µg/mL (≈ 3.22 µM).
